Measured values: ChEMBL document CHEMBL1649117, “GRL-02031, a novel nonpeptidic protease inhibitor (PI) containing a stereochemically defined fused cyclopentanyltetrahydrofuran potent against multi-PI-resistant human immunodeficiency virus type 1 in vitro” (Antimicrob Agents Chemother, 2009)

Experiments:
[1] = tested on: Human immunodeficiency virus 1; assay: Ratio of EC50 for HIV1 NL4-3 harboring L10F/I47V/V82I/I85V mutation in protease encoding region infected in human […] cells to EC50 for HIV1 NL4-3 infected in human MT4 cells; assay type: functional
[2] = tested on: Human immunodeficiency virus 1; assay: Ratio of EC50 for HIV1 NL4-3 harboring V82I/I85V mutation in protease encoding region infected in human […] cells to EC50 for HIV1 NL4-3 infected in human MT4 cells; assay type: functional
[3] = tested on: Human immunodeficiency virus 1; assay: Antiviral activity against HIV1 NL4-3 harboring I85V mutation in protease encoding region infected in human […] cells assessed as inhibition of p24 Gag protein production by ELISA; assay type: functional, organism-based; settings: Human immunodeficiency virus 1, NL4-3
Method in brief: (§1)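 Protease PCR fragments (ApaI/SmaI) were cloned into pHIV-1NLSma, and virions were harvested from transfected 293T cells over 48 h. MT-4 target cells (10^5/ml) were infected with 100 TCID50s, with or without drug, at 37°C. Day-7 supernatant p24 Gag was read by chemiluminescent enzyme immunoassay.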

[4] = tested on: Human immunodeficiency virus 1; assay: Antiviral activity against HIV1 NL4-3 harboring Q58E mutation in protease encoding region infected in human […] cells assessed as inhibition of p24 Gag protein production by ELISA; assay type: functional, organism-based; settings: Human immunodeficiency virus 1, NL4-3; method in brief: as §1
[5] = tested on: Human immunodeficiency virus 1; assay: Ratio of EC50 for HIV1 NL4-3 harboring I84V mutation in protease encoding region infected in human […] cells to EC50 for HIV1 NL4-3 infected in human MT4 cells; assay type: functional
[6] = tested on: Human immunodeficiency virus 1; assay: Ratio of EC50 for HIV1 NL4-3 harboring I84V/I85V mutation in protease encoding region infected in human […] cells to EC50 for HIV1 NL4-3 infected in human MT4 cells; assay type: functional
[7] = tested on: Human immunodeficiency virus 1; assay: Ratio of EC50 for HIV1 NL4-3 harboring L90M mutation in protease encoding region infected in human […] cells to EC50 for HIV1 NL4-3 infected in human MT4 cells; assay type: functional
[8] = tested on: Human immunodeficiency virus 1; assay: Ratio of EC50 for amprenavir to compound against HIV1 NL4-3 harboring I50V mutation in protease encoding region infected in human […] cells; assay type: functional
[9] = tested on: Human immunodeficiency virus 1; assay: Antiviral activity against HIV1 NL4-3 harboring L90M mutation in protease encoding region infected in human […] cells assessed as inhibition of p24 Gag protein production by ELISA; assay type: functional, organism-based; settings: Human immunodeficiency virus 1, NL4-3; method in brief: as §1
[10] = tested on: Human immunodeficiency virus 1; assay: Antiviral activity against HIV1 NL4-3 harboring M46I mutation in protease encoding region infected in human […] cells assessed as inhibition of p24 Gag protein production by ELISA; assay type: functional, organism-based; settings: Human immunodeficiency virus 1, NL4-3; method in brief: as §1
[11] = tested on: Human immunodeficiency virus 1; assay: Ratio of EC50 for amprenavir to compound against HIV1 NL4-3 harboring M46I/I47V mutation in protease encoding region infected in human […] cells; assay type: functional
[12] = tested on: Human immunodeficiency virus 1; assay: Ratio of EC50 for HIV1 NL4-3 harboring M46I/I47V mutation in protease encoding region infected in human […] cells to EC50 for HIV1 NL4-3 infected in human MT4 cells; assay type: functional
[13] = tested on: Human immunodeficiency virus 1; assay: Antiviral activity against HIV1 subtype E 92TH019 infected in human PHA-PBM cells after 7 days by MTT assay; assay type: functional, organism-based; settings: Human immunodeficiency virus 1, subtype E 92TH019, PBMC, 168 h
[14] = tested on: Human immunodeficiency virus 1; assay: Ratio of EC50 for HIV1 NL4-3 harboring Q58E mutation in protease encoding region infected in human […] cells to EC50 for HIV1 NL4-3 infected in human MT4 cells; assay type: functional
[15] = tested on: Human immunodeficiency virus 1; assay: Ratio of EC50 for saquinavir to compound against HIV1 NL4-3 harboring G48V mutation in protease encoding region infected in human […] cells; assay type: functional
[16] = tested on: Human immunodeficiency virus 1; assay: Ratio of EC50 for ritonavir to compound against HIV1 NL4-3 harboring V82I/I85V mutation in protease encoding region infected in human […] cells; assay type: functional
[17] = tested on: Human immunodeficiency virus 1; assay: Ratio of EC50 for amprenavir to compound against HIV1 NL4-3 harboring I47V mutation in protease encoding region infected in human […] cells; assay type: functional
[18] = tested on: Human immunodeficiency virus 1; assay: Ratio of EC50 for HIV1 NL4-3 harboring L10F/M46I/I47V/V82I/I85V mutation in protease encoding region infected in human […] cells to EC50 for HIV1 NL4-3 infected in human MT4 cells; assay type: functional
[19] = tested on: Human immunodeficiency virus 1; assay: Antiviral activity against HIV1 NL4-3 harboring I84V mutation in protease encoding region infected in human […] cells assessed as inhibition of p24 Gag protein production by ELISA; assay type: functional, organism-based; settings: Human immunodeficiency virus 1, NL4-3; method in brief: as §1
[20] = tested on: Human immunodeficiency virus 1; assay: Ratio of EC50 for amprenavir to compound against HIV1 NL4-3 harboring L10F mutation in protease encoding region infected in human […] cells; assay type: functional
[21] = tested on: Human immunodeficiency virus 1; assay: Ratio of EC50 for HIV1 NL4-3 harboring V82I mutation in protease encoding region infected in human […] cells to EC50 for HIV1 NL4-3 infected in human MT4 cells; assay type: functional
[22] = tested on: Human immunodeficiency virus 1; assay: Antiviral activity against HIV1 NL4-3 harboring D30N mutation in protease encoding region infected in human […] cells assessed as inhibition of p24 Gag protein production by ELISA; assay type: functional, organism-based; settings: Human immunodeficiency virus 1, NL4-3; method in brief: as §1
[23] = tested on: Human immunodeficiency virus 1; assay: Ratio of EC50 for HIV1 NL4-3 harboring I47V mutation in protease encoding region infected in human […] cells to EC50 for HIV1 NL4-3 infected in human MT4 cells; assay type: functional
[24] = tested on: Human immunodeficiency virus 1; assay: Ratio of EC50 for nelfinavir to compound against HIV1 NL4-3 harboring D30N mutation in protease encoding region infected in human […] cells; assay type: functional
[25] = tested on: Human immunodeficiency virus 1; assay: Ratio of EC50 for ritonavir to compound against HIV1 NL4-3 harboring V82I mutation in protease encoding region infected in human […] cells; assay type: functional
[26] = tested on: Human immunodeficiency virus 1; assay: Antiviral activity against HIV1 JRFL infected in human PHA-PBM cells after 7 days by MTT assay; assay type: functional, organism-based; settings: Human immunodeficiency virus 1, JRFL, PBMC, 168 h
[27] = tested on: Human immunodeficiency virus 1; assay: Ratio of EC50 for ritonavir to compound against HIV1 NL4-3 harboring L10F/I47V/V82I/I85V mutation in protease encoding region infected in human […] cells; assay type: functional
[28] = tested on: Human immunodeficiency virus 1; assay: Antiviral activity against HIV1 NL4-3 harboring L10F/M46I/I47V/V82I/I85V mutation in protease encoding region infected in human […] cells assessed as inhibition of p24 Gag protein production by ELISA; assay type: functional, organism-based; settings: Human immunodeficiency virus 1, NL4-3; method in brief: as §1
[29] = tested on: Human immunodeficiency virus 1; assay: Ratio of EC50 for HIV1 NL4-3 harboring I50V mutation in protease encoding region infected in human […] cells to EC50 for HIV1 NL4-3 infected in human MT4 cells; assay type: functional
[30] = tested on: Human immunodeficiency virus 1; assay: Antiviral activity against HIV1 NL4-3 harboring V82I mutation in protease encoding region infected in human […] cells assessed as inhibition of p24 Gag protein production by ELISA; assay type: functional, organism-based; settings: Human immunodeficiency virus 1, NL4-3; method in brief: as §1
[31] = tested on: Human immunodeficiency virus 1; assay: Ratio of EC50 for amprenavir to compound against HIV1 NL4-3 harboring L10F/M46I/I47V/V82I/I85V mutation in protease encoding region infected in human […] cells; assay type: functional
[32] = tested on: Human immunodeficiency virus 1; assay: Antiviral activity against HIV1 NL4-3 harboring G48V mutation in protease encoding region infected in human […] cells assessed as inhibition of p24 Gag protein production by ELISA; assay type: functional, organism-based; settings: Human immunodeficiency virus 1, NL4-3; method in brief: as §1
[33] = tested on: Human immunodeficiency virus 1; assay: Antiviral activity against HIV1 NL4-3 harboring L33F mutation in protease encoding region infected in human […] cells assessed as inhibition of p24 Gag protein production by ELISA; assay type: functional, organism-based; settings: Human immunodeficiency virus 1, NL4-3; method in brief: as §1

COc1ccc(S(=O)(=O)N(C[C@@H]2CCC(=O)N2)C[C@@H](O)[C@H](Cc2ccccc2)NC(=O)O[C@@H]2C[C@@H]3CCO[C@@H]3C2)cc1
Ratio EC50 [1]: 18.7 | Ratio EC50 [2]: 1.5 | EC50 [3]: 24 nM | EC50 [4]: 33 nM | Ratio EC50 [5]: 1.3 | Ratio EC50 [6]: 4.2 | Ratio EC50 [7]: 1.4 | Ratio EC50 [8]: 1.2 | EC50 [9]: 32 nM | EC50 [10]: 28 nM | Ratio EC50 [11]: 1.3 | Ratio EC50 [12]: 3.2 | EC50 [13]: 15 nM | Ratio EC50 [14]: 1.4 | Ratio EC50 [15]: 5.1 | Ratio EC50 [16]: 1.6 | Ratio EC50 [17]: 1.2 | Ratio EC50 [18]: >43 | EC50 [19]: 30 nM | Ratio EC50 [20]: 1.4 | Ratio EC50 [21]: 1.5 | EC50 [22]: 20 nM | Ratio EC50 [23]: 1.6 | Ratio EC50 [24]: 5.6 | Ratio EC50 [25]: 1.5 | EC50 [26]: 15 nM | Ratio EC50 [27]: 1.9 | EC50 [28]: > 1000 nM | Ratio EC50 [29]: 0.7 | EC50 [30]: 35 nM | Ratio EC50 [31]: 10 | EC50 [32]: 40 nM | EC50 [33]: 28 nM
